Assay results published in ChEMBL document CHEMBL1135552, “Synthesis and biological activities of cyclic lanthionine enkephalin analogues: delta-opioid receptor selective ligands” (J Med Chem, 2002).

Columns and labels:
Rattus norvegicus [1] = species: Rattus norvegicus; experiment: Dosage necessary to produce half maximal effect; Range is in between (98-163); type: functional
Rattus norvegicus [2] = species: Rattus norvegicus; experiment: Dosage necessary to produce half maximal effect; Range is in between (0.017-0.41); type: functional
[3] = target: T1, Delta-type opioid receptor (Homo sapiens, UniProt P41143); experiment: Inhibition of binding of [3H]diprenorphine to cloned human Opioid receptor delta 1 expressed in CHO cell membrane;Range is between (0.35-2.5); type: cell-based
Summary of the method: (§1)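 Membranes from CHO cells expressing cloned human µ, δ or κ receptors in Tris-HCl pH 7.8 buffer with EGTA, MgCl2 and protease inhibitors. 50-100 µg protein with 0.4 nM (final) [3H]-diprenorphine, 60 min, room temperature. Filtered on PEI/BSA-treated GF/B filters, counted by scintillation. Nonspecific binding with 10 µM naloxone. Four-parameter one-site fit; Ki by Cheng-Prusoff.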

[4] = target: T2, Kappa-type opioid receptor (Homo sapiens, UniProt P41145); experiment: Inhibition of binding of [3H]diprenorphine to cloned human Opioid receptor kappa 1 expressed in CHO cell membrane; type: cell-based
Mu-type opioid receptor [5] = target: T3, Mu-type opioid receptor (Homo sapiens, UniProt P35372); experiment: Inhibition of binding of [3H]diprenorphine to cloned human Opioid receptor mu 1 expressed in CHO cell membrane;Range is in between (580-680); type: cell-based; summary of the method: as §1
Mu-type opioid receptor [6] = target: Mu-type opioid receptor (Cavia porcellus, UniProt P97266); experiment: Ability to inhibit electrically evoked contractions of isolated muscle preparations of guinea pig ileum (GPI, mu receptor); type: functional, tissue-based
Summary of the method: (§2)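 Electrically evoked contractions of isolated guinea pig ileum (GPI) or mouse vas deferens (MVD) preparations. A log dose-response curve for [Leu5]-enkephalin was run as standard on each ileum and vas preparation. IC50 values were normalised to that standard.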

[7] = target: T4, Delta-type opioid receptor (Mus musculus, UniProt P32300); experiment: Ability to inhibit electrically evoked contractions of isolated muscle preparations of mouse vas deference (MVD, delta receptor); type: functional; summary of the method: as §2
[8] = target: T2, Kappa-type opioid receptor; experiment: Inhibition of binding of [3H]diprenorphine to cloned human Opioid receptor kappa 1 expressed in CHO cell membrane;Range is in between (1400-1900); type: cell-based; summary of the method: as §1
[9] = target: T1, Delta-type opioid receptor; experiment: Inhibition of binding of [3H]diprenorphine to cloned human Opioid receptor delta 1 expressed in CHO cell membrane;Range is between (1.7-2.3); type: cell-based
Mu-type opioid receptor [10] = target: T3, Mu-type opioid receptor; experiment: Inhibition of binding of [3H]diprenorphine to cloned human Opioid receptor mu 1 expressed in CHO cell membrane;Range is in between (1.8-2.2); type: cell-based
[11] = target: T4, Delta-type opioid receptor; experiment: Ability to inhibit electrically evoked contractions of isolated muscle preparations of mouse vas deferens (MVD, delta receptor); type: functional; summary of the method: as §2
Rattus norvegicus [12] = species: Rattus norvegicus; experiment: Dosage necessary to produce half maximal effect; Range is in between (0.0010-0.0024); type: functional
Mu-type opioid receptor [13] = target: T3, Mu-type opioid receptor; experiment: Inhibition of binding of [3H]diprenorphine to cloned human Opioid receptor mu 1 expressed in CHO cell membrane;Range is in between (110-150); type: cell-based; summary of the method: as §1
[14] = target: T1, Delta-type opioid receptor; experiment: Inhibition of binding of [3H]diprenorphine to cloned human Opioid receptor delta 1 expressed in CHO cell membrane;Range is between (0.66-0.95); type: cell-based; summary of the method: as §1
Rattus norvegicus [15] = species: Rattus norvegicus; experiment: Dosage necessary to produce half maximal effect; Range is in between (0.04-0.33); type: functional
[16] = target: T1, Delta-type opioid receptor; experiment: Inhibition of binding of [3H]diprenorphine to cloned human Opioid receptor delta 1 expressed in CHO cell membrane;Range is in between (0.62-0.65); type: cell-based
Rattus norvegicus [17] = species: Rattus norvegicus; experiment: Dosage necessary to produce half maximal effect; Range is in between (0.0010-0.0034); type: functional
[18] = target: T2, Kappa-type opioid receptor; experiment: Inhibition of binding of [3H]diprenorphine to cloned human Opioid receptor kappa 1 expressed in CHO cell membrane; range is in between (4700-8500); type: cell-based; summary of the method: as §1
Mu-type opioid receptor [19] = target: T3, Mu-type opioid receptor; experiment: Inhibition of binding of [3H]diprenorphine to cloned human Opioid receptor mu 1 expressed in CHO cell membrane;Range is in between (1.3-3.7); type: cell-based
Rattus norvegicus [20] = species: Rattus norvegicus; experiment: Dosage necessary to produce half maximal effect; Range is in between (10-24); type: functional

T3 sequence (P35372 whole entry): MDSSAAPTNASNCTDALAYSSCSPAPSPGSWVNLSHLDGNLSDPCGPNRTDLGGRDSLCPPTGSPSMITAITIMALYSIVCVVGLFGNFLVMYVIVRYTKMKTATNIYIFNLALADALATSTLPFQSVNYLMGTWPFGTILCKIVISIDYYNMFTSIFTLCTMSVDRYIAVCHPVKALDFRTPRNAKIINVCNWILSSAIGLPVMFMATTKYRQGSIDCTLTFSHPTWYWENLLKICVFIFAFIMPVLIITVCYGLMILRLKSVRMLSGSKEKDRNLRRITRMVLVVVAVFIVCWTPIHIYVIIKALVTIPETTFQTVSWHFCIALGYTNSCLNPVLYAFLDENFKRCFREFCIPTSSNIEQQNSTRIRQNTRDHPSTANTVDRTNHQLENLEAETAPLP
T2 sequence (P41145 whole entry): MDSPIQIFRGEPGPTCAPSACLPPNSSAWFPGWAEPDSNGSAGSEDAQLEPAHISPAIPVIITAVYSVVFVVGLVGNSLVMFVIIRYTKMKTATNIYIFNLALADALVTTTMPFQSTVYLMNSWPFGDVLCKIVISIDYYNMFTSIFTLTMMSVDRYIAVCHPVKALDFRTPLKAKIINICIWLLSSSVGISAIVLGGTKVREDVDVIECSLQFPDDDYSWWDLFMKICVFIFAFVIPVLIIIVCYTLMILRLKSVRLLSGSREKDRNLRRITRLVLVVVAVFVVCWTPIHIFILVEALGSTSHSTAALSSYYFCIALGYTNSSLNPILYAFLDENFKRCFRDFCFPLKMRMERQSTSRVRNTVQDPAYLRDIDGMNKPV
T1 sequence (P41143 whole entry): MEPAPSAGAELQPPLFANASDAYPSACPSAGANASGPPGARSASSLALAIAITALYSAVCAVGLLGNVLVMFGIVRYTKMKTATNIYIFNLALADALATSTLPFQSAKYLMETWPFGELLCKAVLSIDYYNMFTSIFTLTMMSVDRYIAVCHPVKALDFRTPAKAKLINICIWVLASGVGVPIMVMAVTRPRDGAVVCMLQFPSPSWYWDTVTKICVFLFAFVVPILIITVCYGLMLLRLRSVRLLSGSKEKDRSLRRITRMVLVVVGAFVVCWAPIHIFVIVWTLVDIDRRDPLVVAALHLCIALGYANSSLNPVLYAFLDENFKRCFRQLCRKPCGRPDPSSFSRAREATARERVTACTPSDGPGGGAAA
Sequence of Mu-type opioid receptor (Cavia porcellus, UniProt P97266) (P97266 whole entry): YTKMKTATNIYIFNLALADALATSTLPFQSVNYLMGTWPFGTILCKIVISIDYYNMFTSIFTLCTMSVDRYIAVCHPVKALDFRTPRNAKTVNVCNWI
T4 sequence (P32300 whole entry): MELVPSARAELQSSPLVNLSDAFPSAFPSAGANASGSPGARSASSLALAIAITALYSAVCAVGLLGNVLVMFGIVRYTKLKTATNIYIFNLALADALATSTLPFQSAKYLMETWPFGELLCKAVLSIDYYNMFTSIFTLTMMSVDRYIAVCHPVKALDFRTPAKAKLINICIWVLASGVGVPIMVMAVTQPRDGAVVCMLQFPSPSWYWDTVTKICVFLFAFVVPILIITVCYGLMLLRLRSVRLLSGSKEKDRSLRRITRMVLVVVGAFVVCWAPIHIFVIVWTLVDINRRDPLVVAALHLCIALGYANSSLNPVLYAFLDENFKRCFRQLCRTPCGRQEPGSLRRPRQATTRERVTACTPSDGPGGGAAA

CC1(C)SSC(C)(C)[C@@H](NC(=O)[C@@H](N)Cc2ccc(O)cc2)C(=O)NCC(=O)N[C@@H](Cc2ccccc2)C(=O)N[C@H]1C(=O)O
ED50 (Rattus norvegicus [1]): 130 nM

CC1(C)SC[C@H](C(=O)O)NC(=O)[C@H](Cc2ccccc2)NC(=O)CNC(=O)[C@@H]1NC(=O)[C@@H](N)Cc1ccc(O)cc1
ED50 (Rattus norvegicus [2]): 0.26 nM | Ki [3]: 0.93 nM | Ki [4]: > 10000 nM | Ki (Mu-type opioid receptor [5]): 630 nM | IC50 (Mu-type opioid receptor [6]): 730 nM | IC50 [7]: 2.33 nM

N[C@@H](Cc1ccc(O)cc1)C(=O)N[C@@H]1CSC[C@H](C(=O)O)NC(=O)[C@H](Cc2ccccc2)NC(=O)CNC1=O
Ki [8]: 1600 nM | Ki [9]: 2 nM | Ki (Mu-type opioid receptor [10]): 2 nM | IC50 [11]: 1.58 nM | ED50 (Rattus norvegicus [12]): 0.0015 nM | IC50 (Mu-type opioid receptor [6]): 0.56 nM

CC1(C)SC[C@@H](C(=O)O)NC(=O)[C@H](Cc2ccccc2)NC(=O)CNC(=O)[C@@H]1NC(=O)[C@@H](N)Cc1ccc(O)cc1
Ki (Mu-type opioid receptor [13]): 130 nM | Ki [4]: > 1000 nM | Ki [14]: 0.79 nM | IC50 (Mu-type opioid receptor [6]): 82 nM | IC50 [7]: 0.26 nM | ED50 (Rattus norvegicus [15]): 0.12 nM

N[C@@H](Cc1ccc(O)cc1)C(=O)N[C@@H]1CSC[C@@H](C(=O)O)NC(=O)[C@H](Cc2ccccc2)NC(=O)CNC1=O
Ki [16]: 0.63 nM | ED50 (Rattus norvegicus [17]): 0.0018 nM | Ki [18]: 6400 nM | IC50 [11]: 0.35 nM | IC50 (Mu-type opioid receptor [6]): 1.06 nM | Ki (Mu-type opioid receptor [19]): 2.3 nM

CN1CC[C@]23c4c5ccc(O)c4O[C@H]2[C@@H](O)C=C[C@H]3[C@H]1C5 [MORPHINE]
ED50 (Rattus norvegicus [20]): 15 nM
